Screening data as filed in PubChem BioAssay.
AI-2 QS modul: Vibrio harveyi AI-2 quorum sensing modulation | activity change, % at 7.5 µM | AID 2094 | Vibrio harveyi JMH597 AI-2 luminescence/OD600 ratio, 9 h; stronger effect = lower value; strain lacks LuxN and CqsS sensors; 0 = neutral-control median | 300,000 tested, 0.4% active; in the data active means activity change below about -75%, passing the limit was not always enough; inconclusive means no clear call, values can overlap the other calls;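 further: luminescence divided by OD600 gain over 9 h not by final OD600 alone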
T cruzi inh: blocks replication of Trypanosoma cruzi; AID 1885; T. cruzi beta-gal in NIH3T3, luminescence, 90 h; inhibition, % (concentration not given with the values); 300,000 tested, 1.4% active;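 active means mean inhibition across valid replicates above about 55%, limit read from the data; inconclusive means mean below that limit but half or more replicates reach it; inactive means mean below it, under half of replicates reach it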;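 further: signal also drops with host cell toxicity which is not excluded here; 0% = plate median of DMSO wells and 100% = zero luminescence signal; higher percent means less beta-gal luminescence so fewer parasites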
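compound dosing = single 50 nL compound addition per well in DMSO | material = NIH/3T3 host cells with β-galactosidase reporter T. cruzi | input = 5,000 host fibroblasts per well | timing = ≥90 h infection period, 3 h prior cell attachment | read-out basis = percent inhibition of parasite-derived β-gal signal | detection = GalScreen β-gal luminescence, detergent lysis, 60 min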
HIF activator: HIF pathway transcriptional activation; activation, % at 7.5 µM (by protocol); 300,000 tested, 0.32% active; U2OS HRE-luciferase reporter, luminescence; normalized: DMSO 0%, desferrioxamine 100%;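 active means mean activation of at least 10% of the iron chelator positive control signal, with at least half of replicates also reaching 10%; inconclusive means mean and replicate majority disagree about reaching 10%; inactive means mean and most replicates under 10%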
ARNT TACC3 PPI: disrupts binding between human ARNT and TACC3; AID 623870; inhibition, % at 9.99 µM; Q9Y6A5; 390,000 tested, 0.66% active; AlphaScreen His-ARNT PAS-B/GST-TACC3 binding, luminescence; TACC3 fragment carries E629A point mutation;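 active means mean inhibition of replicates at least 50% and at least half of replicates each reaching 50%; inconclusive means half or more replicates reach 50% but mean below 50%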;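 further: 0% = complete ARNT plus TACC3 wells and 100% = ARNT alone without TACC3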
JMH597 growth rt: retest Vibrio harveyi JMH597 growth inhibition; AID 2726; shares compounds with AI-2 QS modul; 750 tested, 1% active; growth inhibition, % at 7.5 µM; OD600 absorbance, 9 h; lacks LuxN and CqsS sensors;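 active means every replicate shows growth inhibition above 50%; inconclusive means at least half, but not all, replicates pass that cutoff; inactive means fewer than half of replicates pass it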
BB721 lum counter: retest counter-screen: BB721 constitutive quorum sensing luminescence decrease. inhibition, % at 7.5 µM. shares compounds with AI-2 QS modul. Vibrio harveyi BB721 luminescence, 9 h. AID 2727. 750 tested, 95% active;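 active means inhibition above about 80% in every replicate, not just on average, limit read from the data; inconclusive means at least half of replicates past the limit, but not all; inactive means fewer than half of replicates past the limit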
BB721 growth: retest: inhibitors of Vibrio harveyi BB721 growth | growth inhibition, % at 7.5 µM | 750 tested, 3% active | OD600 absorbance, 9 h | shares compounds with AI-2 QS modul | AID 2728;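 active means every replicate shows growth inhibition above 50%; inconclusive means at least half but not all replicates above 50% inhibition; inactive means under half of replicates above 50% inhibition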
JMH597 AI-2 mod: Vibrio harveyi AI-2 signaling luminescence modulation – JMH597 strain, confirmation | shares compounds with AI-2 QS modul | inhibition, % at 7.5 µM | Vibrio harveyi JMH597 AI-2 quorum sensing luminescence, 9 h; luxN and CqsS knockout, AI-2 only | 750 tested, 97% active | AID 2736;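 active means every replicate shows more than 75% inhibition of signal versus neutral control wells; inconclusive means half to three quarters of replicates exceed 75% inhibition; inactive means fewer than half of replicates exceed 75% inhibition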
* marks the source's active call; other numbers are inactive results; ? = inconclusive; · = not tested or not shown. The list is not random: actives were taken first. Their share in the collection is about 2%.

SMILES | AI-2 QS modul | T cruzi inh | HIF activator | ARNT TACC3 PPI | JMH597 growth rt | BB721 lum counter | BB721 growth | JMH597 AI-2 mod
O=C(C[C@H]1C[C@@H]2c3cc(NC(=O)C4CCC4)ccc3O[C@@H]2[C@@H](CO)O1)NC1CCCCC1 | · | · | · | -1.9 | · | · | · | ·
O=C(CCC1CCCCC1)Nc1ccccc1O | -85.0* | -4.3 | 6.0 | -5.6 | 23.7 | 93.6* | 23.5 | 93.8*
COc1ccc(/C(N)=N/OC(=O)Cc2ccc(C)cc2)cc1 | -90.9* | -8.3 | 0.5 | · | -7.6 | 95.3* | -26.4 | 96.8*
Cc1ccc(S(=O)(=O)c2nnn3c2nc(N2CCOCC2)c2ccccc23)cc1 | 4.7 | 9.3 | -0.6 | 5.2 | · | · | · | ·
c1ccc(OCCOCCN2CCc3ccccc3C2)cc1 | 10.6 | ? | -0.1 | -0.2 | · | · | · | ·
COc1ccc(CN(C)C[C@@H]2OCCCC[C@@H](C)Oc3ccc(N(C)C)cc3C(=O)N([C@H](C)CO)C[C@H]2C)cc1 | · | · | · | 8.6 | · | · | · | ·
COc1ccc(CC(=O)O/N=C(\N)c2ccccn2)cc1 | ? | -6.8 | 0.3 | 25.9 | 7.6 | 84.4* | 3.0 | 87.8*
Cc1ccc(OCc2nc(-c3cccnc3)no2)cc1C | -93.8* | 0.8 | 1.4 | 3.3 | 2.5 | 98.2* | 2.5 | 98.7*
Cc1cc(NC(=O)Cn2c(C)nc3ccccc3c2=O)ccc1Br | -86.6* | 16.0 | 0.0 | -3.5 | 5.4 | 98.8* | -17.9 | 99.1*
O=C(/C=C/c1cccs1)NCc1ccc2c(c1)OCO2 | -90.3* | -0.7 | 1.8 | 5.9 | -13.6 | 94.7* | -9.8 | 95.1*
O=C(C[C@H]1CC[C@@H]2[C@H](COC[C@@H](O)CN2Cc2ccc(Cl)cc2)O1)NCc1ccccc1Cl | · | · | · | 5.1 | · | · | · | ·
COc1cccc(NC(=O)N(C)C[C@@H]2Oc3ncc(/C=C/c4ccccc4)cc3C(=O)N([C@@H](C)CO)C[C@H]2C)c1 | · | · | · | 8.9 | · | · | · | ·
O=C(CN1C(=O)c2ccccc2C1=O)Nc1cccc([N+](=O)[O-])c1 | -95.1* | -15.7 | -0.2 | -4.0 | 13.0 | 99.0* | -0.7 | 99.2*
CCCc1nnc(NC(=O)Cn2cnc3ccccc3c2=O)s1 | -85.7* | -22.8 | -0.1 | 0.7 | 14.5 | 95.5* | 14.6 | 96.5*
CCOC(=O)c1c(NC(=O)Cc2ccccc2)sc2c1CCN(CC)C2 | 15.2 | 28.8 | 0.2 | 0.6 | · | · | · | ·
Cc1noc(C)c1S(=O)(=O)Nc1ccc2c(c1)CC(=O)N([C@H](C)CO)C[C@H](C)[C@H](CN(C)C(=O)Nc1ccc(F)cc1)O2 | · | · | · | -3.6 | · | · | · | ·
O=C(/C=C/c1cccs1)NCc1cccs1 | -83.2* | -5.5 | 0.8 | · | 9.2 | 91.8* | 5.6 | 91.7*
C[C@@H]1CCCCO[C@@H](CN(C)C(=O)Nc2ccc(F)cc2)[C@H](C)CN([C@@H](C)CO)C(=O)c2cc(NS(=O)(=O)c3ccc(F)cc3)ccc2O1 | · | · | · | -7.5 | · | · | · | ·
Cc1ccc(O)c(NC(=O)CCC2CCCCC2)c1 | -83.7* | -10.8 | 3.1 | 9.2 | 17.2 | 93.2* | 16.8 | 95.3*
CCOC(=O)/C(C(=O)Nc1ccccc1Cl)=C1/NC(C)(C)Cc2ccccc21 | 8.7 | -1.1 | -0.3 | 0.0 | · | · | · | ·
O=C(Nc1ccc2nc3ccccc3nc2c1)c1ccc(Br)cc1 | 18.8 | -0.4 | 0.5 | -1.4 | · | · | · | ·
O=C(Cc1ccc(Br)cc1)Nc1cccc(Cl)c1 | -81.6* | 21.1 | 0.2 | -2.2 | -20.4 | 87.6* | 7.4 | 87.8*
O=C(CN1C(=O)c2ccccc2C1=O)Nc1cccnc1 | -81.6* | -3.7 | -0.3 | 0.6 | 1.0 | 93.0* | -17.0 | 94.2*
O=C(NCc1ccc2c(c1)OCO2)Nc1cccc(Cl)c1 | -91.5* | -12.1 | 2.1 | -7.1 | 20.3 | 98.9* | 32.8 | 98.6*
CCOc1ccc(OCC(=O)c2c(O)c3ccccc3oc2=O)cc1 | 34.9 | -3.5 | -0.5 | -1.6 | · | · | · | ·
SMILES | AI-2 QS modul | T cruzi inh | HIF activator | ARNT TACC3 PPI | JMH597 growth rt | BB721 lum counter | BB721 growth | JMH597 AI-2 mod
CC(=O)Nc1ccc2c(c1)CCc1ccccc1-2 | 18.4 | -3.0 | 3.9 | 6.7 | · | · | · | ·
COC(=O)c1cccc(NC(=O)Cn2cnc3ccccc3c2=O)c1 | -94.0* | -0.2 | -0.1 | -7.2 | 12.1 | 98.9* | 1.0 | 99.4*
CCOc1ccc(NC(=O)CN2C(=O)NC(C)(c3ccc(OC(F)F)cc3)C2=O)cc1 (stereo not given) | -92.6* | 10.9 | -0.3 | · | 41.0 | 93.9* | 56.8* | 96.0*
CC1(c2ccc(OC(F)F)cc2)NC(=O)N(CC(=O)Nc2ccc(Cl)cc2F)C1=O (stereo not given) | -93.9* | 17.5 | 0.7 | -5.6 | 5.2 | 95.6* | -7.0 | 96.5*
Cc1cc(C)cc(NC(=O)Cn2nnc3ccccc3c2=O)c1 | -82.9* | 0.3 | 0.1 | 0.4 | -22.8 | 96.0* | -10.7 | 97.4*
NC(=S)Nc1cc2ccccc2c2ccccc12 | -44.4 | -18.8 | -0.2 | -4.2 | · | · | · | ·
COCC#Cc1ccc2c(c1)O[C@@H](CN(C)S(=O)(=O)c1ccc(OC)cc1)[C@H](C)CN([C@H](C)CO)S2(=O)=O | · | · | · | 10.9 | · | · | · | ·
O=C(CN1C(=O)c2ccccc2S1(=O)=O)Nc1cccnc1 | -31.0 | -8.2 | -0.6 | -1.1 | · | · | · | ·
O=C(C[C@H]1CC[C@H](NC(=O)c2ccccc2)[C@@H](CO)O1)Nc1ccc(-c2ccccc2)cc1 | · | · | · | -12.2 | · | · | · | ·
N#C/C(=C(/O)c1ccc(Br)s1)c1nc2ccccc2[nH]1 | 10.4 | -41.2 | 1.2 | -8.4 | · | · | · | ·
COCCCn1c(=N)c(C(=O)NCc2ccc3c(c2)OCO3)cc2c(=O)n3cccc(C)c3nc21 | · | · | · | -6.6 | · | · | · | ·
CCc1ccc(O)c(-c2cc(C(=O)Nc3cccnc3)[nH]n2)c1 | -94.0* | -11.2 | 2.0 | -8.4 | -13.4 | 97.2* | 2.5 | 97.3*
NS(=O)(=O)c1cccc(NC(=O)CSc2ncnc3ccccc23)c1 | -82.0* | -15.4 | -6.2 | -4.5 | 5.1 | 85.4* | 7.9 | 91.7*
NS(=O)(=O)c1cccc(NC(=O)Cn2cnc3ccccc3c2=O)c1 | -85.1* | -5.9 | -0.1 | 4.7 | 18.0 | 93.1* | -3.1 | 94.7*
CC1(c2ccc(OC(F)F)cc2)NC(=O)N(CC(=O)Nc2cccc(F)c2)C1=O (stereo not given) | -93.0* | 0.4 | 0.9 | 6.5 | 18.6 | 95.1* | 24.1 | 96.9*
C=Cn1c(C(=O)O)ccc1-c1ccc(CC)cc1 | -86.7* | -18.6 | -0.4 | -4.0 | 26.0 | 16.0 | 10.2 | 99.8*
C[C@@H]1CCCCO[C@@H](CN(C)S(=O)(=O)c2cccs2)[C@@H](C)CN([C@@H](C)CO)C(=O)c2cc(NS(=O)(=O)c3cccs3)ccc2O1 | · | · | · | 0.5 | · | · | · | ·
Cc1cc(C)cc(OCc2nc(-c3cccnc3)no2)c1 | -95.2* | 9.8 | 0.6 | -2.2 | 8.6 | 98.7* | -1.9 | 98.9*
